From ChEMBL document CHEMBL1155008, “Brassinosteroids: synthesis and activity of some fluoro analogues” (J Med Chem, 2008)
pIC50: −log10 of the molar value.

Assays:
[1] = test system: MCF7; experiment: Cytotoxicity against human MCF7 cells assessed as cell survival after 72 hrs by calcein-AM assay; assay type: functional, cell-based; conditions: MCF7, 72 h
Summary of the method: (§1)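 Cells grown in DMEM with 10% fetal calf serum, 4 mM glutamine, penicillin/streptomycin, 37 °C, 5% CO2. Seeded at about 1.25 × 10^5 cells/mL and stabilised 3 h. Six 4-fold dilutions added from DMSO stocks, highest usually 50 µM, DMSO ≤0.6% final. After 72 h, calcein AM for 1 h, fluorescence read. Triplicates, ≥3 repeats; IC50 from dose-response curves.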

[2] = test system: CCRF-CEM; experiment: Cytotoxicity against human CEM cells assessed as cell survival after 72 hrs by calcein-AM assay; assay type: functional, cell-based; summary of the method: as §1
[3] = test system: Phaseolus vulgaris; experiment: Phyto activity in Phaseolus vulgaris cv. Pinto assessed as prolongation of the second internode after 5 days by brassinolide-type activity assay; assay type: functional
Summary of the method: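 Bean seedlings germinated 2 days, grown in perlite with diluted Hoagland solution (pH 5.7) at 25-27 °C under 16/8 h light. Seven-day-old plants with 2 mm second internodes received compound in 5 µL lanolin at the bract scar; controls got lanolin alone. ≥7 plants per experiment, ≥3 repeats. Internode length measured after 5 days, difference from control.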

[4] = test system: BJ; experiment: Cytotoxicity against human BJ cells assessed as cell survival after 72 hrs by calcein-AM assay; assay type: cell-based; summary of the method: as §1
[5] = test system: RPMI-8226; experiment: Cytotoxicity against human RPMI 8226 cells assessed as cell survival after 72 hrs by calcein-AM assay; assay type: functional, cell-based; conditions: RPMI-8226, 72 h; summary of the method: as §1

For CC(=O)O[C@H]1CC[C@H]2[C@@H]3CC(=O)[C@@]4(F)C[C@@H](O)[C@@H](O)C[C@]4(C)[C@H]3CC[C@]12C, the pIC50 [1] was < 4.30, the pIC50 [2] was < 4.30 and the Activity [3] was 21.4 mm. The pIC50 [4] was < 4.30 and the pIC50 [5] was < 4.30.

C[C@]12CC[C@H]3[C@@H](CC(=O)[C@@]4(F)C[C@H](F)CC[C@]34C)[C@@H]1CC[C@@H]2O was tested, and the pIC50 [1] was < 4.30, the pIC50 [2] was < 4.30 and the Activity [3] was 18.4 mm. For the same compound, the pIC50 [4] was < 4.30 and the pIC50 [5] was < 4.30.

C[C@]12CC[C@@H](F)C[C@@H]1C(=O)C[C@@H]1[C@@H]2CC[C@]2(C)[C@@H](O)CC[C@@H]12 was tested, and the pIC50 [1] was < 4.30, the pIC50 [2] was < 4.30 and the Activity [3] was 5.9 mm. The pIC50 [4] was < 4.30 and the pIC50 [5] was < 4.30.

For CC(=O)O[C@H]1CC[C@H]2[C@@H]3CC(=O)[C@@]4(F)C[C@@H](O)CC[C@]4(C)[C@H]3CC[C@]12C, the pIC50 [1] was < 4.30, the pIC50 [2] was < 4.30 and the Activity [3] was 17.1 mm. For the same compound, the pIC50 [4] was < 4.30 and the pIC50 [5] was < 4.30.

CC(C)[C@@H](C)[C@@H](O)[C@H](O)[C@@H](C)[C@H]1CC[C@H]2[C@@H]3CC(=O)[C@H]4C[C@H](F)CC[C@]4(C)[C@H]3CC[C@]12C gave a pIC50 [1] of 4.59, a pIC50 [2] of 4.86 and an Activity [3] of 13.2 mm. For the same compound, the pIC50 [4] was 4.34 and the pIC50 [5] was 4.63.

In the case of C[C@]12CC[C@@H](F)C[C@@H]1C(=O)C[C@@H]1[C@@H]2CC[C@]2(C)[C@@H](OC(=O)c3ccccc3)CC[C@@H]12, the pIC50 [1] was < 4.30, the pIC50 [2] was < 4.30 and the Activity [3] was 0.8 mm. The pIC50 [4] was < 4.30 and the pIC50 [5] was < 4.30.

Compound CC(C)[C@@H](C)[C@H](O)[C@@H](O)[C@@H](C)[C@H]1CC[C@H]2[C@@H]3CC(=O)[C@H]4C[C@H](F)CC[C@]4(C)[C@H]3CC[C@]12C has a pIC50 [1] of 4.59, a pIC50 [2] of 4.86 and an Activity [3] of 13.2 mm. The pIC50 [4] was 4.34 and the pIC50 [5] was 4.63.

With CC(=O)O[C@H]1CC[C@H]2[C@@H]3CC(=O)[C@@]4(F)C[C@H](O)[C@H](O)C[C@]4(C)[C@H]3CC[C@]12C the pIC50 [1] was < 4.30, the pIC50 [2] was < 4.30 and the Activity [3] was 12.3 mm. For the same compound, the pIC50 [4] was < 4.30 and the pIC50 [5] was < 4.30.

For CC(C)[C@@H](C)/C=C/[C@@H](C)[C@H]1CC[C@H]2[C@@H]3CC(=O)[C@H]4C[C@H](F)CC[C@]4(C)[C@H]3CC[C@]12C, the pIC50 [1] was < 4.30, the pIC50 [2] was < 4.30 and the Activity [3] was 9.9 mm. The pIC50 [4] was < 4.30 and the pIC50 [5] was < 4.30.

For CC(=O)O[C@H]1CC[C@H]2[C@@H]3CC(=O)[C@@]4(F)CC=CC[C@]4(C)[C@H]3CC[C@]12C, the pIC50 [1] was < 4.30, the pIC50 [2] was < 4.30 and the Activity [3] was 21.8 mm. For the same compound, the pIC50 [4] was < 4.30 and the pIC50 [5] was < 4.30.

In the case of C[C@]12CC[C@H]3[C@@H](CC(=O)[C@@]4(F)C[C@@H](O)[C@@H](O)C[C@]34C)[C@@H]1CC[C@@H]2O, the pIC50 [1] was < 4.30, the pIC50 [2] was < 4.30 and the Activity [3] was 21.8 mm. The pIC50 [4] was < 4.30 and the pIC50 [5] was 4.34.

CC(C)[C@@H](C)/C=C/[C@@H](C)[C@H]1CC[C@H]2[C@@H]3CC(=O)[C@H]4C[C@@H](O)CC[C@]4(C)[C@H]3CC[C@]12C showed a pIC50 [1] of 4.39, a pIC50 [2] of 4.58 and an Activity [3] of 9.4 mm. For the same compound, the pIC50 [4] was 4.38 and the pIC50 [5] was 4.57.

For C[C@]12CC[C@H]3[C@@H](CC(=O)[C@@]4(F)CC=CC[C@]34C)[C@@H]1CC[C@@H]2O, the pIC50 [1] was < 4.30, the pIC50 [2] was < 4.30 and the Activity [3] was 13.6 mm. For the same compound, the pIC50 [4] was < 4.30 and the pIC50 [5] was < 4.30.

C[C@]12CC[C@H]3[C@@H](CC(=O)[C@@]4(F)C[C@@H](O)CC[C@]34C)[C@@H]1CC[C@@H]2O was tested, and the pIC50 [1] was < 4.30, the pIC50 [2] was < 4.30 and the Activity [3] was 16.9 mm. For the same compound, the pIC50 [4] was < 4.30 and the pIC50 [5] was < 4.30.

C[C@]12CC[C@H]3[C@@H](CC(=O)[C@@]4(F)C[C@H](O)CC[C@]34C)[C@@H]1CC[C@@H]2O was tested, and the pIC50 [1] was < 4.30, the pIC50 [2] was < 4.30 and the Activity [3] was 43.4 mm. The pIC50 [4] was < 4.30 and the pIC50 [5] was < 4.30.

In the case of CC(=O)O[C@H]1CC[C@H]2[C@@H]3CC(=O)[C@@]4(F)C[C@H](O)CC[C@]4(C)[C@H]3CC[C@]12C, the pIC50 [1] was < 4.30, the pIC50 [2] was < 4.30 and the Activity [3] was 21.4 mm. The pIC50 [4] was < 4.30 and the pIC50 [5] was < 4.30.

For C[C@]12CC[C@H](O)C[C@@H]1C(=O)C[C@@H]1[C@@H]2CC[C@]2(C)[C@@H](OC(=O)c3ccccc3)CC[C@@H]12, the pIC50 [1] was < 4.30, the pIC50 [2] was < 4.30 and the Activity [3] was 3.8 mm. For the same compound, the pIC50 [4] was < 4.30 and the pIC50 [5] was < 4.30.

In the case of CC[C@@H](C(C)C)[C@@H](O)[C@H](O)[C@@H](C)[C@H]1CC[C@H]2[C@@H]3CC(=O)[C@H]4C[C@H](O)[C@H](O)C[C@]4(C)[C@H]3CC[C@]12C, the pIC50 [1] was < 4.30, the pIC50 [4] was < 4.30 and the pIC50 [5] was 4.59.

In the case of C[C@]12CC[C@H]3[C@@H](CC(=O)[C@@]4(F)C[C@H](O)[C@H](O)C[C@]34C)[C@@H]1CC[C@@H]2O, the pIC50 [1] was < 4.30, the pIC50 [2] was < 4.30 and the Activity [3] was 19.5 mm. For the same compound, the pIC50 [4] was < 4.30 and the pIC50 [5] was < 4.30.

CC(=O)O[C@H]1CC[C@H]2[C@@H]3CC(=O)[C@@]4(F)C[C@H](F)CC[C@]4(C)[C@H]3CC[C@]12C was tested, and the pIC50 [1] was < 4.30, the pIC50 [2] was 4.37 and the Activity [3] was 19.8 mm. For the same compound, the pIC50 [4] was < 4.30 and the pIC50 [5] was < 4.30.

C[C@]12CC[C@@H](F)C[C@@H]1C(=O)C[C@@H]1[C@@H]2CC[C@]2(C)C(=O)CC[C@@H]12 was tested, and the pIC50 [1] was < 4.30, the pIC50 [2] was < 4.30 and the Activity [3] was 14.9 mm. For the same compound, the pIC50 [4] was < 4.30 and the pIC50 [5] was < 4.30.
